Assay results as given in ChEMBL document CHEMBL3797160, “Discovery of novel diaryl urea derivatives bearing a triazole moiety as potential antitumor agents” (Eur J Med Chem, 2016).

Experiments:
MDA-MB-231 = test: Antiproliferative activity against human MDA-MB-231 cells after 72 hrs by MTT assay; type: functional, cell-based; conditions: MDA-MB-231, 72 h
Procedure, shortened: (§1)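 MTT assay. Cells grown in MEM with 10% FBS. About 4 × 10³ cells per well were plated and left 24 h at 37 °C in 5% CO₂. Compounds were then added for a further 72 h. MTT was added to a final 5 µg/mL for 4 h at 37 °C. Formazan was dissolved in DMSO and read at 492 nm against a 630 nm reference. Each line was tested three times, and IC50 is the average of at least three determinations.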

HT-29 = test: Antiproliferative activity against human HT-29 cells after 72 hrs by MTT assay; type: functional, cell-based; conditions: HT-29, 72 h; procedure, shortened: as §1
[1] = Antiproliferative activity against human H460 cells after 72 hrs by MTT assay; type: functional, cell-based; conditions: NCI-H460, 72 h; procedure, shortened: as §1
[2] = biological target: Proto-oncogene tyrosine-protein kinase receptor Ret (Homo sapiens) (UniProt P07949); test: Inhibition of RET (unknown origin) at 10 uM after 1 hr by mobility shift assay
Sequence of Proto-oncogene tyrosine-protein kinase receptor Ret (Homo sapiens) (P07949 whole entry): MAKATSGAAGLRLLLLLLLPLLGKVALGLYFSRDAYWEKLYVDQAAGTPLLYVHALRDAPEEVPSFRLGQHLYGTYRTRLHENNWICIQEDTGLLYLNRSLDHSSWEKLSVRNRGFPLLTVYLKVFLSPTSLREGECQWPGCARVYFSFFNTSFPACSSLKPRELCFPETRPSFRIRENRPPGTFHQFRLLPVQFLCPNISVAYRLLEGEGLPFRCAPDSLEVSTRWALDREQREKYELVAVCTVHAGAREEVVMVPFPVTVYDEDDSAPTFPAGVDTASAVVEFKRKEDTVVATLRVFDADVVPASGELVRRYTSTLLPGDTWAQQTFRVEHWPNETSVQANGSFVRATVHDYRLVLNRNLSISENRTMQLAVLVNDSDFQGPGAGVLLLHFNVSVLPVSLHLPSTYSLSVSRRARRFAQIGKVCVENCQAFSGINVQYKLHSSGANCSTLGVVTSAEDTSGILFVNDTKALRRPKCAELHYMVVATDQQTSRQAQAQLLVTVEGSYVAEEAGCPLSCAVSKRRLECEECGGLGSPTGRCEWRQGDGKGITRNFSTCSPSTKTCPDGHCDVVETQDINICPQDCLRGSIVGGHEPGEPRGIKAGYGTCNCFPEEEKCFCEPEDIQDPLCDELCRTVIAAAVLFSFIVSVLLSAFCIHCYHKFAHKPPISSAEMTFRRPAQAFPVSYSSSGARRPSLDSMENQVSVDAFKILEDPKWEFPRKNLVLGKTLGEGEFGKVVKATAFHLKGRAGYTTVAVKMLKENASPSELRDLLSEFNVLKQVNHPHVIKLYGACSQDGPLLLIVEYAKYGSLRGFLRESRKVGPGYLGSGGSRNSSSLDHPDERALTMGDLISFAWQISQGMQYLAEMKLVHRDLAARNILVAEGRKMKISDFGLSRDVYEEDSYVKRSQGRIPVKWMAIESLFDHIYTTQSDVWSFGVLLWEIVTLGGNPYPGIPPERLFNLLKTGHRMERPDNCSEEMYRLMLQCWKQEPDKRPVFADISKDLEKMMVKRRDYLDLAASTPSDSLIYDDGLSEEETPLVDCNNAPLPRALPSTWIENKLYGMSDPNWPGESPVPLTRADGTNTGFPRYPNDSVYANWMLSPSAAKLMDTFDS
Procedure, shortened: (§2)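 Mobility shift kinase assay. Compounds were diluted in DMSO and then in kinase buffer, and tested in duplicate wells with enzyme and peptide substrate. Incubation was 1 h at 28 °C before stop buffer was added.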

[3] = Cytotoxicity against human WI38 cells after 72 hrs by MTT assay; type: cell-based; conditions: WI-38, 72 h; procedure, shortened: as §1
[4] = biological target: Mast/stem cell growth factor receptor Kit (Homo sapiens) (UniProt P10721); test: Inhibition of c-KIT (unknown origin) at 10 uM after 1 hr by mobility shift assay; procedure, shortened: as §2
Sequence of Mast/stem cell growth factor receptor Kit (Homo sapiens) (P10721 whole entry): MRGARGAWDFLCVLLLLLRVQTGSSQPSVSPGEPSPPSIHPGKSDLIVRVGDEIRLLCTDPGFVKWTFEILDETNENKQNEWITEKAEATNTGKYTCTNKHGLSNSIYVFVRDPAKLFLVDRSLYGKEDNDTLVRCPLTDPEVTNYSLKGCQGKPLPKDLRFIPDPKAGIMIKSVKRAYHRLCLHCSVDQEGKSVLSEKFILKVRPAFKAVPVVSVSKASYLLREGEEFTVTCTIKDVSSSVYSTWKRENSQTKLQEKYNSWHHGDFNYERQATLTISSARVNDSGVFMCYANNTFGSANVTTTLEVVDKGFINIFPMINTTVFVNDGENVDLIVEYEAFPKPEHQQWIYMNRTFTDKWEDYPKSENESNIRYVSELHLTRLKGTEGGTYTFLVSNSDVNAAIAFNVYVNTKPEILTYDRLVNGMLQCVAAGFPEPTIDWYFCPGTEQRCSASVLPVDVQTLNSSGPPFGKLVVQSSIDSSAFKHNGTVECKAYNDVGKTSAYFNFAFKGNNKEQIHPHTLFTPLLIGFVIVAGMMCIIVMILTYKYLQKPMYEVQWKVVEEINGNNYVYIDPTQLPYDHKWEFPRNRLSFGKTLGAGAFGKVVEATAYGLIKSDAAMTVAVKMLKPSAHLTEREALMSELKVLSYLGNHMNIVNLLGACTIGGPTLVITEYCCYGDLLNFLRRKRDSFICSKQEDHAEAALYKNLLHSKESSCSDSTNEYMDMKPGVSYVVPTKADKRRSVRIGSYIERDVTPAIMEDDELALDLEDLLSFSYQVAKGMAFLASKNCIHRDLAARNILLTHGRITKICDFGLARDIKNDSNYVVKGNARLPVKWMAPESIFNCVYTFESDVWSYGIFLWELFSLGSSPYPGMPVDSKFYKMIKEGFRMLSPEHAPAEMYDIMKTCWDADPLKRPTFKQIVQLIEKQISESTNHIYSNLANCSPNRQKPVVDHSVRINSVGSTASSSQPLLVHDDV

[5] = biological target: Vascular endothelial growth factor receptor 2 (Homo sapiens) (UniProt P35968); conditions: at 10 µM;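 also: kinase activity read out by mobility shift assay after 1 h of incubation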
Sequence of Vascular endothelial growth factor receptor 2 (Homo sapiens) (P35968 whole entry): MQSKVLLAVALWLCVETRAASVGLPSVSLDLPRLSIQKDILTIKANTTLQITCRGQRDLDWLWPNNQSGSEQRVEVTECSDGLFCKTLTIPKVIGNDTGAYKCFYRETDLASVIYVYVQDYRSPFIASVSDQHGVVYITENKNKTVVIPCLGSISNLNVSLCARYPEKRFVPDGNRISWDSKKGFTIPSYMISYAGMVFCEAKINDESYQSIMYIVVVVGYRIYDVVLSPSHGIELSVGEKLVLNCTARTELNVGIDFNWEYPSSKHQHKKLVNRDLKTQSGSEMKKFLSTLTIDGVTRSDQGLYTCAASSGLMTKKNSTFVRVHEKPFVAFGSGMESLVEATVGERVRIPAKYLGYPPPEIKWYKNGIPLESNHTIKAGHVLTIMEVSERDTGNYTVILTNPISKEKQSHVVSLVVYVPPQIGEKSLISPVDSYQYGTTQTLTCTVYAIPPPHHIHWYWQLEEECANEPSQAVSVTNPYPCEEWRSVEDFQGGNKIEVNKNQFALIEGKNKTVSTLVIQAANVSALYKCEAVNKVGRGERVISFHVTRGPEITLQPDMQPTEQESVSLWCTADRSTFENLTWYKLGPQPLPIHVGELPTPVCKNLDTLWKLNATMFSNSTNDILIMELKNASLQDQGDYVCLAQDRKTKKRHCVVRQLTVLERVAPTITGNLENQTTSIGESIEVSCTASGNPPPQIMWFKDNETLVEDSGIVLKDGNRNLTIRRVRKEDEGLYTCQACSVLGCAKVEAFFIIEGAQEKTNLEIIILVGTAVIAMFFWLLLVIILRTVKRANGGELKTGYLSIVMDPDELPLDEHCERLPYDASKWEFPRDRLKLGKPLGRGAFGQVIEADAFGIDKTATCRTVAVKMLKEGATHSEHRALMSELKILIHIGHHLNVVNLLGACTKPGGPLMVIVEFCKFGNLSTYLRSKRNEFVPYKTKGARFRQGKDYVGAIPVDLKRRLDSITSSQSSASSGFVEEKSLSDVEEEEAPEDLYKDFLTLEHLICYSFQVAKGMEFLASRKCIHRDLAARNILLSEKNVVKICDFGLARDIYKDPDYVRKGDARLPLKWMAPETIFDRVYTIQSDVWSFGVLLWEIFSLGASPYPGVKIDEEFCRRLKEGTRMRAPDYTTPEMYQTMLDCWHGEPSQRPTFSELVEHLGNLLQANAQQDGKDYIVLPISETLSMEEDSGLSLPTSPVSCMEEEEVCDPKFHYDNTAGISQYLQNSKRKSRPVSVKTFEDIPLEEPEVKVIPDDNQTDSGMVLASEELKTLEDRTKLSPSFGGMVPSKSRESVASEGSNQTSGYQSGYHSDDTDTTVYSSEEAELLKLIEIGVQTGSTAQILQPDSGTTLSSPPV

[6] = biological target: Receptor-type tyrosine-protein kinase FLT3 (Homo sapiens) (UniProt P36888); test: Inhibition of FLT3 (unknown origin) at 10 uM after 1 hr by mobility shift assay; procedure, shortened: as §2
Sequence of Receptor-type tyrosine-protein kinase FLT3 (Homo sapiens) (P36888 whole entry): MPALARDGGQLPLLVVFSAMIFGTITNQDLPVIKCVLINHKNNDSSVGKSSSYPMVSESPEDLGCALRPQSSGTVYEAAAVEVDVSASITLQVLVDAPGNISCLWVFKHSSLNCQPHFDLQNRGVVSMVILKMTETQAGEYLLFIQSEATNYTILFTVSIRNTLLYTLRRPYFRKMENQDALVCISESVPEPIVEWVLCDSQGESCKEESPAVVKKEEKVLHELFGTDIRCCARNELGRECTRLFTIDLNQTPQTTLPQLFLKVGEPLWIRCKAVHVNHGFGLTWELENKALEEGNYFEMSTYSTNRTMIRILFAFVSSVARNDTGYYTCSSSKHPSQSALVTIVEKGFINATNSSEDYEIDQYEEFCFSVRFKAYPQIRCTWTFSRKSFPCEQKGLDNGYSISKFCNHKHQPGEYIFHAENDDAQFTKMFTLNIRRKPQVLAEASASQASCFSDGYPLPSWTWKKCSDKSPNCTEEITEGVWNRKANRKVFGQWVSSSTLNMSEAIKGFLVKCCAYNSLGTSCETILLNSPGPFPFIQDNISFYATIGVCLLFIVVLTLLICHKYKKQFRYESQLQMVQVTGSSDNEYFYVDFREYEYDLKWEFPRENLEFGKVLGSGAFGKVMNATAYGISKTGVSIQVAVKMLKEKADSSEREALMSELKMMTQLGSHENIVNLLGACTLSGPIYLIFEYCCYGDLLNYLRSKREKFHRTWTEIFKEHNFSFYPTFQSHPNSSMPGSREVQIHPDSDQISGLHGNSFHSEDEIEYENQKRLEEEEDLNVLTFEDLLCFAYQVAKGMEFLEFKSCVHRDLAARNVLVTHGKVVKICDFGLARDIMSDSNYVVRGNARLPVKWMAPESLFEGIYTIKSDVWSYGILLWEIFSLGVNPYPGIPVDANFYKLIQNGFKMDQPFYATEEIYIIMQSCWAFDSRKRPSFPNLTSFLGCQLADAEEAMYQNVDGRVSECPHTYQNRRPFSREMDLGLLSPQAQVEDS

Compound	IC50 (MDA-MB-231)	IC50 (HT-29)	IC50 [1]	inhibition [2]	IC50 [3]	inhibition [4]	inhibition [5]	inhibition [6]
CN(C)CCCn1cnnc1-c1cc(Oc2ccc(NC(=O)Nc3ccc(F)c(F)c3)cc2F)ccn1	25.2 µM	1.21 µM	1.08 µM	30.9%	15.3 µM	63.1%	20.3%	44.3%
O=C(Nc1ccc(Oc2ccnc(-c3nncn3CCCN3CCOCC3)c2)c(F)c1)Nc1ccc(Cl)cc1Cl	> 50 µM	3.56 µM		45.6%		43.5%		22%
O=C(Nc1ccc(Oc2ccnc(-c3nncn3C3CC3)c2)c(F)c1)Nc1ccc(Cl)c(C(F)(F)F)c1	> 50 µM	10.9 µM	> 50 µM					
O=C(Nc1ccc(Oc2ccnc(-c3nncn3CCCN3CCOCC3)c2)c(F)c1)Nc1ccccc1C(F)(F)F		15.7 µM						
CN(C)CCCn1cnnc1-c1cc(Oc2ccc(NC(=O)Nc3ccc(Cl)c(C(F)(F)F)c3)cc2F)ccn1	7.88 µM	1.4 µM	1.68 µM	79.3%	7.91 µM	69.9%	10.9%	86.9%
CN(C)CCn1cnnc1-c1cc(Oc2ccc(NC(=O)Nc3cccc(C(F)(F)F)c3)cc2F)ccn1	16.4 µM	1.47 µM	2.15 µM	77.7%	11.2 µM	60.5%	2.7%	42.2%
CN(C)CCn1cnnc1-c1cc(Oc2ccc(NC(=O)Nc3ccc(Cl)c(C(F)(F)F)c3)cc2F)ccn1	1.07 µM	0.88 µM	1.15 µM	74.1%	3.76 µM	70.4%	0%	66.3%
CCN(CC)CCn1cnnc1-c1cc(Oc2ccc(NC(=O)Nc3ccc(Cl)cc3Cl)cc2F)ccn1	1.79 µM	3.59 µM	5.38 µM		4.28 µM			
O=C(Nc1ccc(Oc2ccnc(-c3nncn3CCCN3CCOCC3)c2)c(F)c1)Nc1ccc(Cl)c(C(F)(F)F)c1	8.28 µM	2.86 µM	3.23 µM	42.3%	9.65 µM	56.7%	0%	38.5%
CNC(=O)c1cc(Oc2ccc(NC(=O)Nc3ccc(Cl)c(C(F)(F)F)c3)cc2)ccn1 [SORAFENIB]	3.08 µM	3.37 µM	2.25 µM	97%	8.42 µM	95.6%		98.5%
CCN(CC)CCn1cnnc1-c1cc(Oc2ccc(NC(=O)Nc3ccccc3C(F)(F)F)cc2F)ccn1	11.6 µM	3.41 µM	> 50 µM		23.5 µM			
CN(C)CCn1cnnc1-c1cc(Oc2ccc(NC(=O)Nc3ccc(Cl)cc3Cl)cc2F)ccn1	7.96 µM	1.89 µM	4.35 µM		10.4 µM		6%	
Cn1ncnc1-c1cc(Oc2ccc(NC(=O)Nc3ccc(Cl)c(C(F)(F)F)c3)cc2F)ccn1	> 50 µM	12.4 µM	> 50 µM		> 50 µM			
CN(C)CCn1cnnc1-c1cc(Oc2ccc(NC(=O)Nc3ccccc3C(F)(F)F)cc2F)ccn1	> 50 µM	5.86 µM	> 50 µM	43%	> 50 µM	22.7%	2.2%	17.6%
